Measured values: ChEMBL document CHEMBL2176901, “Pyrrolo[3,4-h]quinolinones a new class of photochemotherapeutic agents” (Bioorg Med Chem, 2011)
pIC50: −log10 of the molar value. Active and inactive are the calls of the source. The rule behind the calls is not given here.

Assays:
HL-60 [1] = experiment: Phototoxicity in 2.5 J/cm'2 UV-A irradiated human HL60 cells after 72 hrs by MTT assay; format: functional, cell-based; details: HL-60, light or radiation study
In short: (§1)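 HL-60 and Jurkat (8×10³/well, RPMI-1640) and MCF-7, LoVo, NCTC-2544 (5×10³/well; DMEM or Ham's F12) preincubated 18 h at 37 °C, 5% CO₂. Compound in DMSO diluted in HBSS pH 7.2, 30 min at 37 °C, then UV-A at 2.5 or 3.75 J/cm². Medium replaced, 72 h incubation, MTT read-out. IC50 as mean ± SEM of three experiments.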

HL-60 [2] = experiment: Phototoxicity in 3.75 J/cm'2 UV-A irradiated human HL60 cells after 72 hrs by MTT assay; format: functional, cell-based; details: HL-60, light or radiation study; in short: as §1
Jurkat [3] = experiment: Phototoxicity in 2.5 J/cm'2 UV-A irradiated human Jurkat cells after 72 hrs by MTT assay; format: functional, cell-based; details: light or radiation study; in short: as §1
Jurkat [4] = experiment: Phototoxicity in 3.75 J/cm'2 UV-A irradiated human Jurkat cells after 72 hrs by MTT assay; format: functional, cell-based; details: light or radiation study
In short: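 Jurkat cells (8 × 10³/well) in RPMI-1640 with 10% FBS, held 18 h at 37 °C, 5% CO2. Compound stock in DMSO was diluted in HBSS pH 7.2 and added for 30 min at 37 °C. Cells were UV-A irradiated (lamp mainly 365 nm, 4.0 mW/cm²), then returned to medium for 72 h. MTT readout. IC50 is the mean ± SEM of three experiences.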

MCF7 [5] = experiment: Phototoxicity in 2.5 J/cm'2 UV-A irradiated human MCF7 cells after 72 hrs by MTT assay; format: functional, cell-based; details: MCF7, light or radiation study; in short: as §1
MCF7 [6] = experiment: Phototoxicity in 3.75 J/cm'2 UV-A irradiated human MCF7 cells after 72 hrs by MTT assay; format: functional, cell-based; details: MCF7, light or radiation study
In short: (§2)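 Seeded at 5 × 10³ cells/well with 10% FBS: MCF-7 and NCTC-2544 in DMEM, LoVo in Ham's F12. Pre-incubated 18 h at 37 °C, 5% CO2. Compound (DMSO stock diluted in HBSS pH 7.2) was applied for 30 min at 37 °C, then UV-A irradiation (mainly 365 nm, 4.0 mW/cm²). Medium was restored for 72 h before MTT. IC50 is the mean ± SEM of three experiences.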

LoVo [7] = experiment: Phototoxicity in 2.5 J/cm'2 UV-A irradiated human LoVo cells after 72 hrs by MTT assay; format: functional, cell-based; details: light or radiation study; in short: as §1
LoVo [8] = experiment: Phototoxicity in 3.75 J/cm'2 UV-A irradiated human LoVo cells after 72 hrs by MTT assay; format: functional, cell-based; details: light or radiation study; in short: as §2
[9] = Phototoxicity in 2.5 J/cm'2 UV-A irradiated human NCTC-2544 cells after 72 hrs by MTT assay; format: functional, cell-based; details: NCTC-2544, light or radiation study; in short: as §1
[10] = Phototoxicity in 3.75 J/cm'2 UV-A irradiated human NCTC-2544 cells after 72 hrs by MTT assay; format: functional, cell-based; details: NCTC-2544, light or radiation study; in short: as §2
[11] = Photodegradation of the compound in DMSO assessed as formation of photoproducts at 20 uM at 1.3 to 15.2 J/cm'2 UV-A irradiation; format: physicochemical
In short: (§3)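 Compound solutions at 20 μM in DMSO exposed to increasing UV-A doses (HPW 125 lamps, mainly 365 nm, 4.0 mW cm⁻²). Absorption spectra recorded after each dose; isosbestic points noted.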

Jurkat [12] = experiment: Cell cycle arrest in UV-A irradiated human Jurkat cells assessed as accumulation at G1 phase at 5 uM after 24 hrs by propidium iodide based flow cytometry (reference value: 64.4 %); format: functional
In short: (§4)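 Exponentially growing Jurkat cells (5×10^5) irradiated with UV-A (365 nm lamp, 2.5 J/cm²) in presence of compound. After 24 h: fixed in ice-cold 70% ethanol, lysed with RNAse A, stained with PI (10 µg/ml), analysed by flow cytometry. Phases calculated on living cells; subG1 is hypodiploid DNA peak.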

Jurkat [13] = experiment: Cell cycle arrest in UV-A irradiated human Jurkat cells assessed as accumulation at S phase at 5 uM after 24 hrs by propidium iodide based flow cytometry (reference value: 25.3 %); format: functional; in short: as §4
Jurkat [14] = experiment: Cell cycle arrest in UV-A irradiated human Jurkat cells assessed as accumulation at G2/M phase at 5 uM after 24 hrs by propidium iodide based flow cytometry (reference value: 10.3 %); format: functional; in short: as §4
Jurkat [15] = experiment: Cell cycle arrest in UV-A irradiated human Jurkat cells assessed as accumulation at Sub G1 phase at 5 uM after 24 hrs by propidium iodide based flow cytometry (reference value: 0.1 %); format: functional; in short: as §4
Jurkat [16] = experiment: Cell cycle arrest in UV-A irradiated human Jurkat cells assessed as accumulation at G1 phase at 10 uM after 24 hrs by propidium iodide based flow cytometry (reference value: 64.4 %); format: functional; in short: as §4
Jurkat [17] = experiment: Cell cycle arrest in UV-A irradiated human Jurkat cells assessed as accumulation at S phase at 10 uM after 24 hrs by propidium iodide based flow cytometry (reference value: 25.3 %); format: functional; in short: as §4
Jurkat [18] = experiment: Cell cycle arrest in UV-A irradiated human Jurkat cells assessed as accumulation at G2/M phase at 10 uM after 24 hrs by propidium iodide based flow cytometry (reference value: 10.3 %); format: functional; in short: as §4
Jurkat [19] = experiment: Cell cycle arrest in UV-A irradiated human Jurkat cells assessed as accumulation at Sub G1 phase at 10 uM after 24 hrs by propidium iodide based flow cytometry (reference value: 0.1 %); format: functional; in short: as §4
Nucleic Acid [20] = experiment: Binding affinity to salmon testes DNA at drug/DNA ratio of 0.01 by linear dichroism analysis; format: nucleic-acid assay; details: Salmonidae
In short: (§5)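 Flow linear dichroism in 10 mM phosphate buffer pH 7.2. Samples oriented in a rotating cylindrical cuvette (0.14 cm path, 800 rpm) at several drug/DNA ratios.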

Nucleic Acid [21] = experiment: Binding affinity to salmon testes DNA at drug/DNA ratio of 0.02 by linear dichroism analysis; format: nucleic-acid assay; details: Salmonidae; in short: as §5
Nucleic Acid [22] = experiment: Binding affinity to salmon testes DNA at drug/DNA ratio of 0.03 by linear dichroism analysis; format: nucleic-acid assay; details: Salmonidae; in short: as §5
Nucleic Acid [23] = experiment: Binding affinity to salmon testes DNA at 10 uM by fluorescence titration; format: nucleic-acid assay; details: Salmonidae
In short: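 Fluorimetric titration of compound (10 μM) with increasing stDNA (0 to 100 μM) in 10 mM phosphate buffer pH 7.2; quenching of compound fluorescence monitored.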

Jurkat [24] = experiment: Induction of lipid peroxidation in 2.5 J/cm'2 UV-A irradiated human Jurkat cells assessed as increase in TBARS formation after 24 hrs by thiobarbituric acid assay; format: functional, cell-based
In short: (§6)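 Lipid peroxidation measured as MDA–thiobarbituric acid adducts, with BHT added to samples; calibrated to a 1,1,3,3-tetraethoxypropane standard curve; protein by Peterson method.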

Jurkat [25] = experiment: Induction of lipid peroxidation in 3.75 J/cm'2 UV-A irradiated human Jurkat cells assessed as increase in TBARS formation after 24 hrs by thiobarbituric acid assay; format: functional, cell-based; in short: as §6
[26] = Photodegradation of the compound in DMSO assessed as formation of photoproducts at 20 uM at 1.3 to 14.3 J/cm'2 UV-A irradiation; format: physicochemical; in short: as §3
Jurkat [27] = experiment: Induction of apoptosis in UV-A irradiated human Jurkat cells assessed as loss of mitochondrial membrane potential after 6 hrs by cytofluorimetric analysis; format: functional, cell-based
In short: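 Jurkat cells 6, 12 and 24 h after UV-A (2.5 J/cm²) with compound, resuspended in HBSS with JC-1 (1 μg/ml). Green (FL1) and orange (FL2) fluorescence collected by flow cytometry, ≥10000 events; cells with monomeric JC-1 counted as collapsed potential. Mean ± SEM of three experiments.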

Jurkat [28] = experiment: Induction of apoptosis in UV-A irradiated human Jurkat cells assessed as increase in number of damaged lysosomes after 6 to 24 hrs by acridine orange- based flow cytometry; format: functional, cell-based
In short: (§7)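 Lysosomal stability in Jurkat cells 6, 12 and 24 h after UV-A (2.5 J/cm²) with compound. Cells resuspended in RPMI-1640 with 1 µM acridine orange; flow cytometry, excitation 488 nm, emission in FL3. Mean ± SEM of three experiments.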

Jurkat [29] = experiment: Induction of apoptosis in UV-A irradiated human Jurkat cells assessed as increase in number of damaged lysosomes at 5 to 10 uM by acridine orange-based flow cytometry; format: functional, cell-based; in short: as §7

| Activity (Nucleic Acid [20]) | Activity (Nucleic Acid [21]) | SMILES | pIC50 (HL-60 [1]) | pIC50 (HL-60 [2]) | pIC50 (Jurkat [3]) | pIC50 (Jurkat [4]) | pIC50 (MCF7 [5]) | pIC50 (MCF7 [6]) | pIC50 (LoVo [7]) | pIC50 (LoVo [8]) | pIC50 [9] | pIC50 [10] | Activity (Jurkat [12]) [%] | Activity (Jurkat [13]) [%] | Activity (Jurkat [14]) [%] | Activity (Jurkat [15]) [%] | Activity (Jurkat [16]) [%] | Activity (Jurkat [17]) [%] | Activity (Jurkat [18]) [%] | Activity (Jurkat [19]) [%] | other results |
| --- | --- | --- | --- | --- | --- | --- | --- | --- | --- | --- | --- | --- | --- | --- | --- | --- | --- | --- | --- | --- | --- |
| inactive | inactive | COc1nc2c(cc1S(=O)(=O)c1ccccc1)CCc1cn(C)cc1-2 | 5.80 | 6.05 | 6.00 | 6.70 | 5.60 | 5.70 | 5.72 | 6.05 | 5.31 | 5.96 | 49.6 | 45.4 | 5 | 4 | 40.1 | 50.4 | 9.5 | 15.9 | Stability [11]: Unstable; Activity (Nucleic Acid [22]): inactive; Activity (Nucleic Acid [23]): inactive; Activity (Jurkat [24]): Dose-dependent effect; Activity (Jurkat [25]): Dose-dependent effect |
| – | – | Cc1c2c(cn1Cc1ccccc1)CCc1cc(S(=O)(=O)c3ccccc3)c(=O)[nH]c1-2 | 5.40 | 5.60 | 4.89 | 5.52 | < 4.70 | 5.11 | < 4.70 | < 4.70 | < 4.70 | 4.84 | – | – | – | – | – | – | – | – | Stability [26]: Unstable |
| inactive | inactive | CCOC(=O)c1c2c(c(C)n1Cc1ccccc1)-c1[nH]c(=O)c(S(=O)(=O)c3ccccc3)cc1CC2 | 5.92 | 6.10 | 5.54 | 5.72 | 5.48 | 5.85 | 5.40 | 5.64 | 5.40 | 5.60 | 53.8 | 41.8 | 4.4 | 3.8 | 44.8 | 54.4 | 0.8 | 12.5 | Activity (Jurkat [27]): Active; Activity (Jurkat [28]): Active; Activity (Jurkat [29]): Active; Activity (Nucleic Acid [22]): inactive; Activity (Nucleic Acid [23]): inactive; Activity (Jurkat [24]): Dose-dependent effect; Activity (Jurkat [25]): Dose-dependent effect |
